Reference: article PMC2806602 (The Journal of neuroscience : the official journal of the …, 2009)
Changes are numbered by the printed parent chain. “Also recorded” adds a separate entry of the source.

Assays:
[1] = target: T1, GluRδ2^Lc R530K (Rattus norvegicus, UniProt Q63226, A654T/R530K); experiment: Two-electrode voltage-clamp recordings in Xenopus oocytes, GluRδ2^Lc R530K; type: cell-based; details: 3 mM Ca^2+; baseline spontaneously active current; ± SEM
T1 sequence (Q63226 24-1007 R530K/A654T): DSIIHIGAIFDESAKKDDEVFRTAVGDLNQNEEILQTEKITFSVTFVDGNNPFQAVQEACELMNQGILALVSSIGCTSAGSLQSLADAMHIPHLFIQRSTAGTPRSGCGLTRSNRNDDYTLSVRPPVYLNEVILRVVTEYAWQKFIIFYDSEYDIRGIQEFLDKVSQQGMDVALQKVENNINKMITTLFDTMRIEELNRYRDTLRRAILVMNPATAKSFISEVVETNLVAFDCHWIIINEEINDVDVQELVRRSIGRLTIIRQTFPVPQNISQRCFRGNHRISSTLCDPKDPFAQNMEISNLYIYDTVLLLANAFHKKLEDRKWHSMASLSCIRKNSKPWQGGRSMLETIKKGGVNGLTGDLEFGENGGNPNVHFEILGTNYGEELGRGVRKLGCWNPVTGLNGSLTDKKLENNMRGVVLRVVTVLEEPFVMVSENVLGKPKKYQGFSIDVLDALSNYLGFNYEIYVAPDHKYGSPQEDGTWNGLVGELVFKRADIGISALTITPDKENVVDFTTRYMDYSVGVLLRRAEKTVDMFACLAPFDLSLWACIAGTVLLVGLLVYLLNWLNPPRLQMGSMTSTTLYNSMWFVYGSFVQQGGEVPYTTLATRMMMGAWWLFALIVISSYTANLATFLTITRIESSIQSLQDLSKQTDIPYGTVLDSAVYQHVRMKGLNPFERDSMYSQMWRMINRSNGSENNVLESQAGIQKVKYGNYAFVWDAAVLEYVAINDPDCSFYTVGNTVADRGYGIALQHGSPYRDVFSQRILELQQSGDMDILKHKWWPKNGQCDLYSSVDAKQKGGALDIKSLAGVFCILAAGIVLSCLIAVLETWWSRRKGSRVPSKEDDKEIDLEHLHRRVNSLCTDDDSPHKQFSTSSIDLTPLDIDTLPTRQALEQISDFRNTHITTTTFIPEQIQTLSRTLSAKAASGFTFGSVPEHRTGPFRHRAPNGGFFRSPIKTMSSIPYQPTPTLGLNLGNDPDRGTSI
How it was run: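 Oocytes expressing the Lc mutant were kept in 25 μM NASP to prevent cytotoxicity. Two-electrode voltage clamp at −40 mV and 23°C, 24–72 h after cRNA injection. Bath: 90 mM NaCl, 3 mM KCl, 0.5 mM BaCl2, 10 mM HEPES, pH 7.6. Choline or NMDG chloride balanced Cl− and osmolarity. Values are fold increase over the Ca2+-free spontaneously active baseline on applying 3 mM Ca2+, given as mean ± SEM over oocytes.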

[2] = target: T2, GluRδ2^Wt (Rattus norvegicus, UniProt Q63226); experiment: Two-electrode voltage-clamp recordings in Xenopus oocytes expressing GluRδ2^Wt; type: cell-based
T2 sequence (Q63226 24-1007): T1 sequence (Q63226 24-1007 R530K/A654T) with K507R, T631A
How it was run: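 Oocytes injected with wild-type receptor cRNA the day after excision and collagenase treatment. Two-electrode voltage clamp at −40 mV and 23°C, 24–72 h post-injection. Bath: 90 mM NaCl, 3 mM KCl, 0.5 mM BaCl2, 10 mM HEPES, pH 7.6. Ba2+ was replaced by 0.5 mM Mg2+, Zn2+, Mn2+, Sr2+ or Ca2+, or Ca2+ was raised stepwise. Choline or NMDG chloride kept osmolarity and Cl− constant. Baseline was current without Ca2+.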

- Ca^2+ potentiation (relative to baseline) [1]: 3.3 ± 0.20 fold
- effect of divalent cation on currents at GluRδ2^Wt ([2]; 0.5 mM Ba^2+ exchanged with 0.5 mM of the divalent cation): no changes were observed
SMILES: [Ca+2] [Ca^2+, calcium]
- effect of extracellular Ca^2+ on baseline currents at GluRδ2^Wt ([2]; increasing concentrations of Ca^2+): insensitive; also recorded: did not induce current
